Experimental data: ChEMBL document CHEMBL4715736, “Identification of anticancer agents based on the thieno[2,3-b]pyridine and 1H-pyrazole molecular scaffolds” (2016)

Columns and labels:
Type in all cases: functional
HCC 2998 [1] = test: Growth inhibition of human HCC 2998 cells assessed as cell growth at 100 uM incubated for 48 hrs by sulforhodamine B assay relative to control; details: read-out: Activity
Procedure, shortened: (§1)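 NCI Developmental Therapeutics Program NCI60 panel. Compounds that were active in the 10 µM one-dose screen went on to dose–response testing. Growth at each concentration is expressed relative to untreated control (100%). GI50 (concentration giving 50% of maximal inhibition of proliferation) and TGI (concentration giving total growth inhibition) were derived from the curves.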

NCI-H23 [2] = test: Growth inhibition of human NCI-H23 cells assessed as cell growth at 1 uM incubated for 48 hrs by sulforhodamine B assay relative to control; details: read-out: Activity
UACC-257 [3] = test: Growth inhibition of human UACC-257 cells assessed as cell growth at 100 uM incubated for 48 hrs by sulforhodamine B assay relative to control; details: read-out: Activity
HCC 2998 [4] = test: Growth inhibition of human HCC 2998 cells incubated for 48 hrs by sulforhodamine B assay; details: for CC50: read-out: LC50 (the source's name)
SF-295 = test: Growth inhibition of human SF-295 cells assessed as cell growth at 0.01 uM incubated for 48 hrs by sulforhodamine B assay relative to control; details: read-out: Activity
CAKI-1 = test: Growth inhibition of human CAKI-1 cells assessed as cell growth at 100 uM incubated for 48 hrs by sulforhodamine B assay relative to control; details: read-out: Activity; procedure, shortened: as §1
UACC-257 [5] = test: Growth inhibition of human UACC-257 cells incubated for 48 hrs by sulforhodamine B assay
Procedure, shortened: (§2)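 NCI DTP 60-line human tumour panel. Dose-response curves were run only for ligands active in the initial 10 µM screen. GI50 (concentration giving 50% of maximal inhibition of proliferation) and TGI (concentration giving total growth inhibition) were derived from these curves.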

OVCAR-5 [6] = test: Growth inhibition of human OVCAR-5 cells assessed as cell growth at 100 uM incubated for 48 hrs by sulforhodamine B assay relative to control; details: read-out: Activity
MOLT-4 = test: Growth inhibition of human MOLT-4 cells incubated for 48 hrs by sulforhodamine B assay; details: for CC50: read-out: LC50 (the source's name)
Procedure, shortened: (§3)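 NCI60 panel at the NCI Developmental Therapeutics Program. Only compounds active in the 10 µM screen went to dose-response testing. GI50, the concentration giving 50% of maximal inhibition of proliferation, and TGI, the concentration giving total growth inhibition, were derived from the dose-response curves.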

A498 [7] = test: Growth inhibition of human A498 cells assessed as cell growth at 100 uM incubated for 48 hrs by sulforhodamine B assay relative to control; details: read-out: Activity; procedure, shortened: as §1
SNB-75 [8] = test: Growth inhibition of human SNB-75 cells incubated for 48 hrs by sulforhodamine B assay; procedure, shortened: as §2
OVCAR-5 [9] = test: Growth inhibition of human OVCAR-5 cells assessed as cell growth at 0.1 uM incubated for 48 hrs by sulforhodamine B assay relative to control; details: read-out: Activity
A549 = test: Growth inhibition of human A549/ATCC cells incubated for 48 hrs by sulforhodamine B assay; details: for CC50: read-out: LC50 (the source's name); procedure, shortened: as §1
SK-MEL-5 = test: Growth inhibition of human SK-MEL-5 cells assessed as cell growth at 0.1 uM incubated for 48 hrs by sulforhodamine B assay relative to control; details: read-out: Activity
RPMI-8226 = test: Growth inhibition of human RPMI-8226 cells assessed as cell growth at 0.1 uM incubated for 48 hrs by sulforhodamine B assay relative to control; details: read-out: Activity
MDA-MB-468 = test: Growth inhibition of human MDA-MB-468 cells assessed as cell growth at 0.01 uM incubated for 48 hrs by sulforhodamine B assay relative to control; details: read-out: Activity
ACHN = test: Growth inhibition of human ACHN cells assessed as cell growth at 1 uM incubated for 48 hrs by sulforhodamine B assay relative to control; details: read-out: Activity
SR [10] = test: Growth inhibition of human SR cells assessed as cell growth at 0.1 uM incubated for 48 hrs by sulforhodamine B assay relative to control; details: read-out: Activity
MCF7 [11] = test: Growth inhibition of human MCF7 cells incubated for 48 hrs by sulforhodamine B assay; details: for CC50: read-out: LC50 (the source's name); procedure, shortened: as §3
KM12 = test: Growth inhibition of human KM12 cells assessed as cell growth at 0.1 uM incubated for 48 hrs by sulforhodamine B assay relative to control; details: read-out: Activity
HCT-15 = test: Growth inhibition of human HCT-15 cells incubated for 48 hrs by sulforhodamine B assay; procedure, shortened: as §3
MCF7 [12] = test: Growth inhibition of human MCF7 cells assessed as cell growth at 1 uM incubated for 48 hrs by sulforhodamine B assay relative to control; details: read-out: Activity
SR [13] = test: Growth inhibition of human SR cells assessed as cell growth at 0.01 uM incubated for 48 hrs by sulforhodamine B assay relative to control; details: read-out: Activity
NCI-H226 = test: Growth inhibition of human NCI-H226 cells incubated for 48 hrs by sulforhodamine B assay; details: for CC50: read-out: LC50 (the source's name); procedure, shortened: as §3
HOP-92 = test: Growth inhibition of human HOP-92 cells assessed as cell growth at 0.1 uM incubated for 48 hrs by sulforhodamine B assay relative to control; details: read-out: Activity
Hs-578T = test: Growth inhibition of human Hs-578T cells incubated for 48 hrs by sulforhodamine B assay; details: for CC50: read-out: LC50 (the source's name); procedure, shortened: as §3
SNB-75 [14] = test: Growth inhibition of human SNB-75 cells assessed as cell growth at 100 uM incubated for 48 hrs by sulforhodamine B assay relative to control; details: read-out: Activity
Malme-3M = test: Growth inhibition of human Malme-3M cells assessed as cell growth at 0.1 uM incubated for 48 hrs by sulforhodamine B assay relative to control; details: read-out: Activity
HOP-62 = test: Growth inhibition of human HOP-62 cells assessed as cell growth at 1 uM incubated for 48 hrs by sulforhodamine B assay relative to control; details: read-out: Activity
NCI-H23 [15] = test: Growth inhibition of human NCI-H23 cells assessed as cell growth at 100 uM incubated for 48 hrs by sulforhodamine B assay relative to control; details: read-out: Activity
MDA-MB-231 [16] = test: Growth inhibition of human MDA-MB-231 cells assessed as cell growth at 100 uM incubated for 48 hrs by sulforhodamine B assay relative to control; details: read-out: Activity
A498 [17] = test: Growth inhibition of human A498 cells incubated for 48 hrs by sulforhodamine B assay; details: for CC50: read-out: LC50 (the source's name); procedure, shortened: as §1
786-0 = test: Growth inhibition of human 786-0 cells assessed as cell growth at 0.01 uM incubated for 48 hrs by sulforhodamine B assay relative to control; details: read-out: Activity; procedure, shortened: as §1
MDA-MB-231 [18] = test: Growth inhibition of human MDA-MB-231 cells incubated for 48 hrs by sulforhodamine B assay; details: for CC50: read-out: LC50 (the source's name); procedure, shortened: as §3
TK-10 = test: Growth inhibition of human TK-10 cells assessed as cell growth at 0.1 uM incubated for 48 hrs by sulforhodamine B assay relative to control; details: read-out: Activity

Work on `CCc1cccc(C)c1NC(=O)c1sc2nc3c(cc2c1N)C(=O)CCC3` yielded a growth at 100 µM (HCC 2998 [1]) of 10%, a growth at 1 µM (NCI-H23 [2]) of 42% and a growth at 100 µM (UACC-257 [3]) of -13%. For the same compound, the GI50 (HCC 2998 [4]) was 1.33 µM, the TGI (HCC 2998 [4]) was > 100 µM and the CC50 (HCC 2998 [4]) was > 100 µM. For the same compound, the growth at 0.01 µM (SF-295) was 89%, the growth at 100 µM (CAKI-1) was 12% and the GI50 (UACC-257 [5]) was 0.185 µM. The LC50 (concentration killing 50% of cells) (UACC-257 [5]) was > 100 µM, the TGI (UACC-257 [5]) was 62.3 µM and the growth at 100 µM (OVCAR-5 [6]) was 30%. The GI50 (MOLT-4) was 2.42 µM, the TGI (MOLT-4) was ≥ 100 µM and the CC50 (MOLT-4) was > 100 µM. The growth at 100 µM (A498 [7]) was -16%, the GI50 (SNB-75 [8]) was 0.212 µM and the LC50 (SNB-75 [8]) was > 100 µM. The growth at 0.1 µM (OVCAR-5 [9]) was 88%, the GI50 (A549) was 0.593 µM and the TGI (A549) was > 100 µM. For the same compound, the CC50 (A549) was > 100 µM, the growth at 0.1 µM (SK-MEL-5) was 89% and the growth at 0.1 µM (RPMI-8226) was 102%. For the same compound, the growth at 0.01 µM (MDA-MB-468) was 91%, the growth at 1 µM (ACHN) was 44% and the growth at 0.1 µM (SR [10]) was 101%. The GI50 (MCF7 [11]) was 0.36 µM, the TGI (MCF7 [11]) was ≥ 100 µM and the CC50 (MCF7 [11]) was > 100 µM. For the same compound, the growth at 0.1 µM (KM12) was 92%, the GI50 (HCT-15) was 0.471 µM and the LC50 (HCT-15) was > 100 µM. For the same compound, the TGI (HCT-15) was > 100 µM, the growth at 1 µM (MCF7 [12]) was 18% and the growth at 0.01 µM (SR [13]) was 96%. For the same compound, the GI50 (NCI-H226) was 0.182 µM, the TGI (NCI-H226) was > 100 µM and the CC50 (NCI-H226) was > 100 µM. The growth at 0.1 µM (HOP-92) was 70%, the TGI (Hs-578T) was > 100 µM and the CC50 (Hs-578T) was > 100 µM. It also gave a growth at 100 µM (SNB-75 [14]) of 29%, a growth at 0.1 µM (Malme-3M) of 86% and a growth at 1 µM (HOP-62) of 52%. For the same compound, the growth at 100 µM (NCI-H23 [15]) was 14%, the growth at 100 µM (MDA-MB-231 [16]) was 24% and the GI50 (A498 [17]) was 0.178 µM. The TGI (A498 [17]) was 0.665 µM, the CC50 (A498 [17]) was > 100 µM and the growth at 0.01 µM (786-0) was 86%. The GI50 (MDA-MB-231 [18]) was 1.04 µM, the TGI (MDA-MB-231 [18]) was > 100 µM and the CC50 (MDA-MB-231 [18]) was > 100 µM.

Compound `CN1CCc2nc3sc(C(N)=O)c(N)c3c(-c3cccs3)c2C1` has a growth at 100 µM (HCC 2998 [1]) of -29%, a growth at 1 µM (NCI-H23 [2]) of 89% and a growth at 100 µM (UACC-257 [3]) of 3%. The GI50 (HCC 2998 [4]) was 3.54 µM, the TGI (HCC 2998 [4]) was 20.9 µM and the CC50 (HCC 2998 [4]) was > 100 µM. It also gave a growth at 0.01 µM (SF-295) of 93%, a growth at 100 µM (CAKI-1) of 7% and a GI50 (UACC-257 [5]) of 4 µM. For the same compound, the LC50 (concentration killing 50% of cells) (UACC-257 [5]) was > 100 µM, the TGI (UACC-257 [5]) was > 100 µM and the GI50 (MOLT-4) was 2.89 µM. For the same compound, the TGI (MOLT-4) was 48.4 µM, the CC50 (MOLT-4) was > 100 µM and the growth at 100 µM (A498 [7]) was -23%. For the same compound, the GI50 (SNB-75 [8]) was 2.81 µM, the LC50 (SNB-75 [8]) was > 100 µM and the TGI (SNB-75 [8]) was 8.03 µM. The GI50 (A549) was 3.37 µM, the TGI (A549) was > 100 µM and the CC50 (A549) was > 100 µM. The growth at 0.1 µM (SK-MEL-5) was 91%, the growth at 0.1 µM (RPMI-8226) was 121% and the growth at 0.01 µM (MDA-MB-468) was 86%. It also gave a growth at 0.1 µM (SR [10]) of 96%, a growth at 0.1 µM (TK-10) of 99% and a GI50 (MCF7 [11]) of 4.1 µM. For the same compound, the TGI (MCF7 [11]) was > 100 µM, the CC50 (MCF7 [11]) was > 100 µM and the growth at 0.1 µM (KM12) was 105%. For the same compound, the GI50 (HCT-15) was 3.31 µM, the LC50 (HCT-15) was > 100 µM and the TGI (HCT-15) was > 100 µM. It also gave a growth at 1 µM (MCF7 [12]) of 111%, a growth at 0.01 µM (SR [13]) of 97% and a GI50 (NCI-H226) of 3.16 µM. The TGI (NCI-H226) was > 100 µM, the CC50 (NCI-H226) was > 100 µM and the growth at 0.1 µM (HOP-92) was 116%. For the same compound, the GI50 (Hs-578T) was 3.07 µM, the TGI (Hs-578T) was 21.7 µM and the CC50 (Hs-578T) was > 100 µM. It also gave a growth at 100 µM (SNB-75 [14]) of -40%, a growth at 0.1 µM (Malme-3M) of 111% and a growth at 1 µM (HOP-62) of 102%. For the same compound, the growth at 100 µM (NCI-H23 [15]) was -30%, the growth at 100 µM (MDA-MB-231 [16]) was 26% and the GI50 (A498 [17]) was 2.58 µM. The TGI (A498 [17]) was 7.27 µM, the CC50 (A498 [17]) was > 100 µM and the growth at 0.01 µM (786-0) was 95%. For the same compound, the GI50 (MDA-MB-231 [18]) was 4.77 µM, the TGI (MDA-MB-231 [18]) was > 100 µM and the CC50 (MDA-MB-231 [18]) was > 100 µM.
